According to article PMC3166448 (Urology, 2011):
“Also recorded” adds a separate entry of the source. Counter-ions that a name gives are not always drawn.

How the values were obtained:
[1] = Plasma pharmacokinetics after first IPI-504 dose; format: in vivo, human; conditions: for Time of peak plasma concentration: relative to the 30-minute infusion
[2] = cited from earlier work
[3] = system: castration-resistant prostate cancer (CRPC); conditions: cited from earlier work
[4] = system: androgen-dependent and androgen-independent prostate cancer xenografts; conditions: 3 (Solit et al); cited from earlier work
[5] = system: castration-resistant prostate cancer (CRPC); assay: Phase 2 trial: PSA response / antitumor outcome; format: in vivo, human
Outline: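 Adults (>18 years) with progressive CRPC (two serial PSA rises or progressive radiographic metastases, serum testosterone < 50 […]). Group A was chemotherapy-naïve; Group B had radiographic metastases, progression on or intolerance to docetaxel, and ≤3 prior chemotherapy regimens. Test compound 400 mg/m2 given as a 30-min IV infusion on days 1, 4, 8 and 11 of 21-day cycles; later continuation allowed at 300 mg/m2.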

[6] = 17-AAG: ref 5; IPI-504: ref 6; cited from earlier work
[7] = system: patients with castration-resistant prostate cancer (CRPC); assay: Phase 2 trial: treatment-emergent adverse events; format: in vivo, human
[8] = system: cytochrome P450 3A4 (CYP3A4); conditions: in vitro; cited from earlier work
[9] = twice-weekly; cited from earlier work
[10] = plasma after first IPI-504 dose 400 mg/m^2 iv
[11] = Grade ≥ 3, N=19, IPI-504 400 mg/m^2 iv
[12] = TEAE in > 25% of study population, N=19
[13] = any grade, N=19, IPI-504 400 mg/m^2 iv
[14] = of the 19 patients enrolled and treated

In the case of C=CCNC1=C2C[C@@H](C)C[C@H](OC)[C@H](O)[C@@H](C)/C=C(\C)[C@H](OC(N)=O)[C@@H](OC)/C=C\C=C(/C)C(=O)NC(=CC1=O)C2=O [17-AAG, 17-allylamine-17-demethoxygeldanamycin, reference compound], the “Mean AUC0-∞” value [1, 10] is reported as 9,847 ng*hr/mL, the “mean T1/2” value [1, 10] is reported as 1.4 h and the “Time of peak plasma concentration” value [1] is reported as “at the end of the infusion”. For the same compound, the “Hepatotoxicity in phase I trials” value [2] was “dose limiting toxicity”, the “Antitumor activity in clinical trials in patients with CRPC” value [3] was “negligible antitumor activity” and the “Growth of prostate cancer xenografts” value [4] was “dose-dependent growth inhibition”.
In the case of C=CCNc1c(O)cc2c(O)c1C[C@@H](C)C[C@H](OC)[C@H](O)[C@@H](C)/C=C(\C)[C@H](OC(N)=O)[C@@H](OC)/C=C\C=C(/C)C(=O)N2 [IPI-504, retaspimycin hydrochloride], the “Patients achieving ≥ 50% post-treatment decline in PSA (PSA response)” value ([5]; Groups A and B, N=19) is reported as “No PSA responses; also recorded: No patients”, the “PSA decline from baseline in one patient” value ([5]; one Group A (chemotherapy-naïve) patient) is reported as 48% and the “Time on treatment of the patient with PSA decline” value ([5]; one Group A patient) is reported as 9 cycles. For the same compound, the “Time on study until discontinuation due to disease progression” value ([5]; one Group A patient, after the interim analysis) was “approximately 2 years”, the Overall antitumor activity ([5]; single agent, 400 mg/m^2) was “minimal effect on PSA or tumor burden; also recorded: negligible antitumor activity” and the AUC ([1]; human, in vivo, 400 mg/m^2) was 26400 ng·h/mL. For the same compound, the AUC(0-inf) ([1]; human, in vivo, iv, 400 mg/m2) was 11700 ng·h/mL, the “Time of peak plasma concentration” value [1] was “at the end of the infusion” and the Solubility [6] was “water-soluble”. For the same compound, the “Grade 3 AST elevation in the patient who died of hepatic failure” value ([7]; 1 day before hepatic failure, at study drug administration) was 339 U/L, the “AST elevation (Grade 4) in the second patient” value ([7]; Cycle 1, Dose 2, from 32 U/L at baseline) was 863 U/L and the “ALT elevation (Grade 3) in the second patient” value ([7]; Cycle 1, Dose 2, from a normal baseline level) was 659 U/L. For the same compound, the “AST elevation (Grade 3) in one patient” value ([7]; Cycle 2, Dose 3, prompted study drug discontinuation, returned to normal 4 days later) was 397 U/L, the “ALT Increased, patients with TEAE (Grade ≥ 3)” value [7, 11] was 1 (5) n (%) and the “AST Increased, patients with TEAE (Grade ≥ 3)” value [7, 11] was 2 (11) n (%). For the same compound, the “Anemia, patients with TEAE (Grade ≥ 3)” value [7, 11] was 1 (5) n (%), the “Anorexia, patients with TEAE (Grade ≥ 3)” value [7, 11] was 1 (5) n (%) and the “Anxiety, patients with TEAE (Grade ≥ 3)” value [7, 11] was 0 n (%). The “Arthralgia, patients with TEAE (Grade ≥ 3)” value [7, 11] was 0 n (%), the “Back Pain, patients with TEAE (Grade ≥ 3)” value [7, 11] was 1 (5) n (%) and the “Constipation, patients with TEAE (Grade ≥ 3)” value [7, 11] was 0 n (%). For the same compound, the “Dehydration, patients with TEAE (Grade ≥ 3)” value [7, 11] was 3 (16) n (%), the “Diarrhea, patients with TEAE (Grade ≥ 3)” value [7, 11] was 1 (5) n (%) and the “Fatigue, patients with TEAE (Grade ≥ 3)” value [7, 11] was 1 (5) n (%). The “Headache, patients with TEAE (Grade ≥ 3)” value [7, 11] was 0 n (%), the “Hypokalemia, patients with TEAE (Grade ≥ 3)” value [7, 11] was 0 n (%) and the “Hyponatremia, patients with TEAE (Grade ≥ 3)” value [7, 11] was 2 (11) n (%). The “Infusion Site Pain, patients with TEAE (Grade ≥ 3)” value [7, 11] was 0 n (%), the “Musculoskeletal Pain, patients with TEAE (Grade ≥ 3)” value [7, 11] was 0 n (%) and the “Myalgia, patients with TEAE (Grade ≥ 3)” value [7, 11] was 0 n (%). For the same compound, the “Nausea, patients with TEAE (Grade ≥ 3)” value [7, 11] was 1 (5) n (%), the “Pain in Extremity, patients with TEAE (Grade ≥ 3)” value [7, 11] was 0 n (%) and the “Pneumonia, patients with TEAE (Grade ≥ 3)” value [7, 11] was 2 (11) n (%). The “Pyrexia, patients with TEAE (Grade ≥ 3)” value [7, 11] was 0 n (%), the “Vomiting, patients with TEAE (Grade ≥ 3)” value [7, 11] was 1 (5) n (%) and the “Anorexia, share of study population” value [7, 12] was 26%. The “Arthralgia, share of study population” value [7, 12] was 26%, the “ALT Increased, patients with any TEAE” value [7, 13] was 2 (11) n (%) and the “AST Increased, patients with any TEAE” value [7, 13] was 2 (11) n (%). For the same compound, the “Anemia, patients with any TEAE” value [7, 13] was 4 (21) n (%), the “Anorexia, patients with any TEAE” value [7, 13] was 5 (26) n (%) and the “Anxiety, patients with any TEAE” value [7, 13] was 2 (11) n (%). The “Arthralgia, patients with any TEAE” value [7, 13] was 5 (26) n (%), the “Back Pain, patients with any TEAE” value [7, 13] was 2 (11) n (%) and the “Constipation, patients with any TEAE” value [7, 13] was 4 (21) n (%). The “Dehydration, patients with any TEAE” value [7, 13] was 4 (21) n (%), the “Diarrhea, patients with any TEAE” value [7, 13] was 8 (42) n (%) and the “Fatigue, patients with any TEAE” value [7, 13] was 6 (32) n (%). The “Headache, patients with any TEAE” value [7, 13] was 2 (11) n (%), the “Hypokalemia, patients with any TEAE” value [7, 13] was 2 (11) n (%) and the “Hyponatremia, patients with any TEAE” value [7, 13] was 2 (11) n (%). The “Infusion Site Pain, patients with any TEAE” value [7, 13] was 4 (21) n (%), the “Musculoskeletal Pain, patients with any TEAE” value [7, 13] was 3 (16) n (%) and the “Myalgia, patients with any TEAE” value [7, 13] was 3 (16) n (%). The “Pain in Extremity, patients with any TEAE” value [7, 13] was 4 (21) n (%), the “Pneumonia, patients with any TEAE” value [7, 13] was 2 (11) n (%) and the “Pyrexia, patients with any TEAE” value [7, 13] was 3 (16) n (%). For the same compound, the “Vomiting, patients with any TEAE” value [7, 13] was 4 (21) n (%), the “Nausea, patients with any TEAE” value ([7]; any grade, N=19, IPI-504 400 mg/m^2 iv days 1, 4, 8, 11 of 21-day cycle) was 9 (47) n (%) and the “Patients reported with treatment-emergent AEs (TEAEs), number” value [7, 14] was 18 patients. The “Patients whose TEAEs resulted in death, percent” value [7, 14] was 11%, the “Patients with CTCAE Grade 3 or higher TEAEs, number” value [7, 14] was 11 patients and the “Patients with CTCAE Grade 3 or higher TEAEs, percent” value [7, 14] was 58%. For the same compound, the “Involvement of CYP3A4 in metabolism” value [8] was “involved in the metabolism” and the “Maximum tolerated dose as a single agent” value [9] was no less than 400 mg/m^2.
For CO[C@H]1/C=C/C=C(\C)C(=O)NC2=CC(=O)C(N)=C(C[C@@H](C)C[C@H](OC)[C@H](O)[C@@H](C)/C=C(\C)[C@@H]1OC(N)=O)C2=O [17-AG], the “mean T1/2” value [1, 10] was 5.2 h, the “Time of peak plasma concentration” value [1] was “ranging from the end of the infusion to 1.5 hours post-infusion” and the “Share of the total measured exposure” value ([1]; sum of IPI-504, 17-AAG and 17-AG without adjustment for molecular weight) was “approximately 68%”.
